Compounds with a hit are over-represented: about 3.9% of the library has one in this group of screens.
UPR XBP1 act = adaptive UPR (XBP1) activation. actives 0.33% (n = 330,000). activation, % at 20 µM. CHO-XBP1 luciferase reporter, IRE1-XBP1 UPR activation, luminescence; percent of tunicamycin response, DMSO as zero;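 active = versus positive control, 20 µM dose yields 30% or more activation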
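Material: CHO cell line with stable XBP1 luciferase reporter; buffer or medium: F12 medium containing 10% fetal bovine serum; compound: single point, 20 µM final compound, 1% DMSO; incubation: 6 h treatment, 37 °C; measured by: glow luminescence from Steady-Glo reagent; evaluation: activation, % of tunicamycin; control set: tunicamycin high, DMSO low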
Gli-Sufu antag = blocks Gli-Sufu signaling in a luciferase reporter | Sufu-KO-LIGHT fibroblasts, Gli luciferase reporter luminescence | inhibition, % at 5 µM | actives 0.74% (n = 340,000) | AID 588413;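 active = inhibition above about 55%, limit read from the data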
Jurkat NFkB inh = inhibitors of the PMA/ionomycin-induced NF-kB reporter in Jurkat cells | inhibition, % at 4 µM | AID 435003 | PMA/ionomycin-induced NF-kB luciferase reporter, luminescence | actives 0.53% (n = 330,000); in the data active = inhibition above about 50%
UPR CHOP act = activators of apoptotic arm of unfolded protein response (CHOP); activation, % at 10 µM; AID 449763; actives 0.34% (n = 330,000); CHO-CHOP luciferase reporter, UPR activation, luminescence; percent of tunicamycin response over DMSO baseline;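 active = at 10 µM dose, activation of 40% or more, normalized to positive control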
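System: CHO CHOP reporter cells. Amount: 500 cells per well. Buffer or medium: F12 medium, 10% FBS. Compound dosing: one dose, 10 µM in 0.5% DMSO. Incubation: 6 h compound exposure at 37 °C after overnight seeding. Technique: Steady-Glo luciferase luminescence. Benchmarks: tunicamycin and DMSO controls.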
CHOP inhibitor = blocks CHOP induction under ER stress; CHO-K1 CHOP-promoter luciferase, tunicamycin-induced, 15-18 h; inhibition, % at 10 µM; actives 3.8% (n = 220,000);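 active = compounds that reduced the stress-induced luciferase reporter signal by more than about 70% of percent inhibition, limit read from the data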
697 NFkB inh = inhibitors of the PMA/ionomycin-induced NF-kB reporter in 697 B cells; 697 B-cell NF-kB luciferase reporter, 16 h; inhibition, % at 4 µM; actives 0.33% (n = 330,000); in the data active = inhibition above about 35%
CHOP UPR conf = confirmation of apoptotic unfolded protein response (CHOP) activators; shares compounds with UPR CHOP act; CHO-CHOP cells, CHOP-luciferase reporter luminescence; percent of tunicamycin response, DMSO as zero; activation, % at 10 µM; actives 64% (n = 1,000); in the data active = activation above about 33%
Hits are given with their value; 0 = inactive; - = not tested or not shown.

SMILES	UPR XBP1 act	Gli-Sufu antag	Jurkat NFkB inh	UPR CHOP act	CHOP inhibitor	697 NFkB inh	CHOP UPR conf
Cc1ccc2c(COC(=O)c3ccccc3Cl)cc(=O)oc2c1	0	0	0	0	-	0	-
CC(C)N(Cc1nccn1C)C(=O)c1cc(COc2ccc(F)cc2Cl)on1	0	0	0	0	-	0	-
Cc1ccc(C(=O)/C=C/c2ccc(-c3ccc(C)cc3)o2)cc1	0	0	0	94.1	0	0	0
COc1cc(CNc2ccc3[nH]c(=O)[nH]c3c2)cc(Br)c1OCc1ccccc1F	0	0	0	83.4	-	0	46.3
Cc1cccc(-n2ncc3c2CCCC3NC(=O)c2ccc[n+]([O-])c2)c1C (stereo not drawn)	0	0	0	0	-	0	-
O=C(Nc1ccc(-c2nc3ncccc3o2)cc1)c1ccc([N+](=O)[O-])o1	0	0	0	312.7	-	0	135.4
Cc1oc2c(c1C(=O)c1ccccc1)C(=O)C(=O)c1ccccc1-2	0	0	0	67.4	-	0	0
COC(=O)[C@]1(C)N[C@H](CN(C)S(=O)(=O)c2ccc(-c3ccccc3)cc2)[C@@H]2C(=O)N(C)C(=O)[C@@H]21	0	0	0	0	-	0	-
O=C1Nc2ccccc2/C1=C\C(=O)c1ccccc1	0	0	0	98.3	-	0	236.9
O=c1oc(-c2ccc(O)c(O)c2)cc2cccc(O)c12	0	0	0	53.8	-	0	0
COc1ccc(CCNc2ccncn2)cc1	0	0	0	0	0	0	-
COc1ccc(OCC(=O)NNC(=O)c2ccccc2OCc2c(C)noc2C)cc1	0	0	0	0	-	0	-
CC(=O)N(C)Cc1ccc(C(=O)CCl)cc1	0	0	0	94.1	104.7	0	0
C=CCOc1cccc(/C=N/NC(=O)CC(=O)NC2CCCCC2)c1	0	0	0	0	-	0	-
COc1cc(/C=C(\C#N)C(=O)NCCc2ccccc2)cc(OC)c1O	0	0	0	0	0	0	-
CCn1cc(C(=O)NCCCN2CCC(C)CC2)c(=O)c2cc(S(=O)(=O)N3CCOCC3)ccc21	0	0	0	0	-	0	-
C=CCn1c(SCC(=O)c2ccc(O)c(O)c2)nnc1-c1cccc(Cl)c1	0	0	0	64.0	-	0	0
O=C(CSc1nnc(-c2cccs2)n1C1CC1)NCC1CCCO1 (stereo not drawn)	0	0	0	0	-	0	-
O=C(NCc1cccnc1)/C(=C/c1ccc(-c2cccc(Cl)c2)o1)S(=O)(=O)c1ccccc1	0	0	0	83.1	94.2	0	113.7
Cc1cccc(N=N/C(=C\O)C(=O)c2cccs2)c1	0	0	0	0	0	0	-
CC(OC(=O)c1c[nH]c2ccccc12)C(=O)N1CCCC1 (stereo not drawn)	0	0	0	89.5	-	0	0
COc1cccc(C(=O)Nc2ccc3nc(N4CCN(c5ncccn5)CC4)cc(C)c3c2)c1OC	0	-	0	0	0	0	-
CCN(CC(=O)Nc1c(F)cccc1F)C(=O)CCN1C(=O)C2CCCCC2C1=O (stereo not drawn)	0	0	0	0	-	0	-
O=C1C(=O)c2c(C(=O)c3ccccc3)coc2-c2ccccc21	0	0	0	47.7	0	0	0
N#CC(C#N)=C1C=CC=CN1/C(=C\c1ccccc1)C(=O)c1cccs1	0	0	0	121.6	0	0	119.3
SMILES	UPR XBP1 act	Gli-Sufu antag	Jurkat NFkB inh	UPR CHOP act	CHOP inhibitor	697 NFkB inh	CHOP UPR conf
COc1ccccc1CCNC(=O)C(=O)NCCC1CCCCN1S(=O)(=O)c1ccccc1 (stereo not drawn)	0	0	0	0	-	0	-
Cc1ccc(Sc2c([N+](=O)[O-])c(=O)n(C)c3ccccc23)cc1	0	0	0	100.6	-	0	99.2
COc1ccc(-n2nc3c(c2NC(=O)CCl)CSC3)cc1	0	0	0	49.4	-	0	0
COc1ccccc1C(=O)NNC(=O)c1cccc(C)c1	0	0	0	0	-	0	-
N#CC1=C(N)OC2=C(CC/C2=C\c2ccccc2)C1c1ccccc1 (stereo not drawn)	0	0	0	104.2	0	0	180.0
COC(=O)C1=C(C)N(c2ccc(C)c(C)c2)/C(=C/c2cccs2)C1=O	0	0	0	90.2	0	0	50.5
CC(=O)N(\C=C/C=C/C=C1\Sc2ccccc2C1=O)c1ccccc1	0	-	0	63.9	0	0	35.1
COc1ccc(CCNC(=O)c2cc(C(=O)c3cc(Cl)ccc3O)cn(CCc3ccc(OC)cc3)c2=O)cc1	0	0	0	0	0	0	-
Cc1ccc(C2=NN(C(=O)CCl)C(c3cccs3)C2)o1 (stereo not drawn)	0	0	0	41.4	84.1	0	0
COc1ccc(C(=O)Nc2ccccc2C(N)=O)cc1	0	0	0	0	0	0	-
O=C(/C=C/c1ccc(Cl)cc1)N1CCN(Cc2ccccc2)CC1	0	-	0	0	-	0	-
CC(NC(=O)CN(c1cccc(C(F)(F)F)c1)S(=O)(=O)c1ccc(Cl)c([N+](=O)[O-])c1)c1ccccc1 (stereo not drawn)	0	0	0	103.7	0	0	140.0
COC(=O)c1sc(NC(=O)c2cc3c(s2)CCCC3)nc1C	0	0	0	0	0	0	-
CCOc1cccc2cc(-c3csc(NC(=O)CCC(=O)N4CCC(C)CC4)n3)c(=O)oc12	36.7	0	0	95.2	86.3	0	0
Cc1cccnc1NC(=O)c1cccc(S(=O)(=O)N2CCCc3ccccc32)c1	0	0	0	0	-	0	-
COc1ccc(C2=NN3C(C2)c2ccccc2OC3c2cccs2)cc1 (stereo not drawn)	0	0	0	0	0	0	-
CC(=O)c1cccc(NC(=O)CSc2ncc(C(=O)Nc3ccccc3)c(=O)n2C)c1	0	0	0	298.9	-	0	459.5
O=C(CCl)Nc1ccc(-c2ccccc2)cc1	0	0	0	42.8	0	0	47.3
Cc1cccc(C(=O)OCc2cc(=O)oc3c(C)c(C)ccc23)c1O	34.1	0	0	43.2	-	0	0
COc1cc(C(Nc2ccccn2)c2ccc3ccc(C)nc3c2O)cc(OC)c1O (stereo not drawn)	0	0	0	262.7	-	0	251.2
Cc1ccc(S(=O)(=O)Nc2ccccc2F)cc1C(=O)N1CCN(c2ccccc2O)CC1	0	0	0	0	-	0	-
Oc1ccc(C=NNc2nc3ccccc3s2)c(O)c1	-	0	-	-	-	-	-

Compound activity deposited in PubChem by several laboratories.
